Experimental data as given in ChEMBL document CHEMBL1128222, “Novel inhibitors for multidrug resistance: 1,3,5-triazacycloheptanes” (J Med Chem, 1995).

Key:
P388/S [1] = experiment: Evaluation of inhibitory activity and cisplatin against drug sensitive P388 cells (P388/S) cells; assay type: functional, cell-based, Mus musculus
Method in brief: (§1)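 P388/S or P388/ADR cells at 10^5 cells/mL in RPMI-1640/10% FCS medium. They receive graded adriamycin, mitomycin C or cisplatin, alone or together with 2.5 μM modulator, for 48 h (DMSO final 0.25%). Growth is read by MTT and the antitumor-drug IC50 is reported.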

P388/ADR [2] = experiment: Evaluation of inhibitory activity and adriamycin against multidrug resistant P388 cells (P388/ADR) cells; conditions: Mus musculus
P388/S [3] = experiment: Evaluation of inhibitory activity against drug sensitive P388 cells (P388/S) cells; assay type: functional, cell-based, Mus musculus
Method in brief: (§2)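 P388/S and P388/ADR murine leukemia cells are maintained by weekly intraperitoneal passage in female CDF1 mice. For the assay they are seeded at 10^5 cells/mL in RPMI-1640 with 10% FCS, 20 μM β-mercaptoethanol and 100 μg/mL kanamycin. Vinblastine is given with or without modulator (0–5.0 μM; DMSO final 0.25%) for 48 h. Growth is read by MTT and vinblastine IC50 is reported.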

P388/ADR [4] = experiment: Evaluation of inhibitory activity against multidrug resistant P388 cells (P388/ADR) cells; assay type: functional, cell-based, Mus musculus; conditions: p388/adr; method in brief: as §2
Mus musculus [5] = experiment: Evaluation of ILS percentage of mice upon intraperitoneal injection of VBL at a concentration of 0.2 mg/kg; assay type: functional; conditions: ip
Method in brief: (§3)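 Female CD2F1 mice, 5 per group, were inoculated i.p. with 1.0 × 10^6 P388/ADR cells on day 0. VBL was given by i.p. injection and/or the test agent orally on days 1-4 and 6-8. Read-out was survival days (average ± SD) and ILS (%) against the untreated group, with P < 0.05 by Student's t-test or a two-sample test with Welch's correction.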

Mus musculus [6] = experiment: Evaluation of Survival of mice upon intraperitoneal injection of VBL at a concentration of 0.2 mg/kg; assay type: functional; conditions: ip; method in brief: as §3
Mus musculus [7] = experiment: In vivo evaluation for the inhibitory activity against drug sensitive P388 cells (P388/S) cells bearing mice at dose 0.2 mg/kg; assay type: functional
Method in brief: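 Mice were implanted with 1 × 10^6 P388/S cells on day 0 and given VBL by i.p. injection on days 1-4 and 6-8. Survival days (average ± SD) and ILS (%) were compared with the untreated group, with P < 0.05 by Student's t-test or Welch-corrected two-sample test.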

Mus musculus [8] = experiment: In vivo evaluation for the inhibitory activity against drug sensitive P388 cells (P388/S) cells bearing mice at a concentration of 0.2 mg/kg
Mus musculus [9] = experiment: Evaluation of ILS percentage of mice upon intraperitoneal injection of VBL / oral administration on days 1-4 and 6-8 at a concentration of 20 mg/kg; assay type: functional; method in brief: as §3
Mus musculus [10] = experiment: Evaluation of ILS percentage of mice upon intraperitoneal injection of VBL / oral administration on days 1-4 and 6-8 at a concentration of 40 mg/kg; assay type: functional; method in brief: as §3
Mus musculus [11] = experiment: Evaluation of ILS percentage of mice upon intraperitoneal injection of VBL and/or oral administration on days 1-4 and 6-8 at a concentration of 10 mg/kg; assay type: functional; method in brief: as §3
Mus musculus [12] = experiment: Evaluation of Survival of mice intraperitoneal injection of VBL and/or oral administration on days 1-4 and 6-8 at a concentration of 40 mg/kg in mice; assay type: functional; method in brief: as §3
Mus musculus [13] = experiment: Evaluation of Survival of mice upon intraperitoneal injection of VBL and/or oral administration on days 1-4 and 6-8 at a concentration of 10 mg/kg; assay type: functional; method in brief: as §3
Mus musculus [14] = experiment: Evaluation of Survival of mice upon intraperitoneal injection of VBL and/or oral administration on days 1-4 and 6-8 at a concentration of 20 mg/kg; assay type: functional; method in brief: as §3
P388/ADR [15] = experiment: Relative increase in inhibitory activity against multidrug resistant P388 cells (P388/ADR) cells at a concentration of 1.0 uM in presence of vinblastine; assay type: functional, Mus musculus
Method in brief: (§4)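 Same 48 h MTT growth assay in P388/S or P388/ADR cells at 10^5 cells/mL. Vinblastine IC50 is found alone and with modulator at 1.0, 2.5 or 5.0 μM. The value is the relative increase in vinblastine growth-inhibitory effect, taken as the fold change in IC50 from the combined treatment.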

P388/ADR [16] = experiment: Relative increase in inhibitory activity against multidrug resistant P388 cells (P388/ADR) cells at a concentration of 2.5 uM in presence of vinblastine; assay type: functional, Mus musculus; method in brief: as §4
P388/ADR [17] = experiment: Relative increase in inhibitory activity against multidrug resistant P388 cells (P388/ADR) cells at a concentration of 5.0 uM in presence of vinblastine; assay type: functional, Mus musculus; method in brief: as §4
P388/S [18] = experiment: In vitro evaluation for the inhibitory activity against drug sensitive P388 cells (P388/S) cells at a concentration of 5.0 uM; assay type: functional, cell-based; conditions: Mus musculus; method in brief: as §2
P388/S [19] = experiment: Inhibitory activity against drug sensitive P388 cells (P388/S) cells in presence of adriamycin; assay type: functional, cell-based; conditions: Mus musculus; method in brief: as §1
P388/S [20] = experiment: Inhibitory activity against drug sensitive P388 cells (P388/S) cells in presence of cisplatin; assay type: functional, cell-based; conditions: Mus musculus; method in brief: as §1
P388/S [21] = experiment: Inhibitory activity against drug sensitive P388 cells (P388/S) cells in presence of mitomycin C; assay type: functional, cell-based; conditions: Mus musculus; method in brief: as §1
P388/S [22] = experiment: Relative increase in inhibitory activity against drug sensitive P388 cells (P388/S) cells at a concentration of 1.0 uM in presence of vinblastine; assay type: functional, Mus musculus; method in brief: as §4
P388/S [23] = experiment: Relative increase in inhibitory activity against drug sensitive P388 cells (P388/S) cells at a concentration of 2.5 uM in presence of vinblastine; assay type: functional, Mus musculus; method in brief: as §4
P388/S [24] = experiment: In vitro evaluation for the inhibitory activity against drug sensitive P388 cells (P388/S) cells at a concentration of 0 uM; assay type: functional, cell-based; conditions: Mus musculus; method in brief: as §2
P388/S [25] = experiment: In vitro evaluation for the inhibitory activity against drug sensitive P388 cells (P388/S) cells at a concentration of 1.0 uM; assay type: functional, cell-based; conditions: Mus musculus; method in brief: as §2
P388/S [26] = experiment: In vitro evaluation for the inhibitory activity against drug sensitive P388 cells (P388/S) cells at a concentration of 2.5 uM; assay type: functional, cell-based; conditions: Mus musculus; method in brief: as §2
P388/S [27] = experiment: Relative increase in inhibitory activity against drug sensitive P388 cells (P388/S) cells at a concentration of 5.0 uM in presence of vinblastine; assay type: functional, Mus musculus; method in brief: as §4
P388/ADR [28] = experiment: In vitro for the inhibitory activity against multidrug resistant P388 cells (P388/ADR) cells at a concentration of 0 uM; assay type: functional, cell-based; conditions: Mus musculus; method in brief: as §2
P388/ADR [29] = experiment: In vitro for the inhibitory activity against multidrug resistant P388 cells (P388/ADR) cells at a concentration of 1.0 uM; assay type: functional, cell-based; conditions: Mus musculus; method in brief: as §2
P388/ADR [30] = experiment: In vitro for the inhibitory activity against multidrug resistant P388 cells (P388/ADR) cells at a concentration of 2.5 uM; assay type: functional, cell-based; conditions: Mus musculus; method in brief: as §2
P388/ADR [31] = experiment: In vitro for the inhibitory activity against multidrug resistant P388 cells (P388/ADR) cells at a concentration of 5 uM; assay type: functional, cell-based; conditions: Mus musculus; method in brief: as §2
P388/ADR [32] = experiment: Inhibitory activity against multidrug resistant P388 cells (P388/ADR) cells at a concentration of 2.5 uM in presence of cisplatin; conditions: Mus musculus
P388/ADR [33] = experiment: Inhibitory activity against multidrug resistant P388 cells (P388/ADR) cells at a concentration of 2.5 uM in presence of adriamycin; conditions: Mus musculus
P388/ADR [34] = experiment: Inhibitory activity against multidrug resistant P388 cells (P388/ADR) cells at a concentration of 2.5 uM in presence of mitomycin C; conditions: Mus musculus
P388/ADR [35] = experiment: Evaluation of inhibitory activity and cisplatin against multidrug resistant P388 cells (P388/ADR) cells; assay type: functional, cell-based, Mus musculus; method in brief: as §1
Mus musculus [36] = experiment: Evaluation of ILS percentage of mice upon oral administration on days 1-4 and 6-8 at a concentration of 40 mg/kg; assay type: functional; method in brief: as §3
Mus musculus [37] = experiment: Evaluation of Survival of mice upon oral administration on days 1-4 and 6-8 at a concentration of 40 mg/kg; assay type: functional; method in brief: as §3
P388/ADR [38] = experiment: In vitro relative vinblastin uptake into P388/ADR (murine leukemia/multidrug resistant) cells following 10 uM treatment.; assay type: functional, Mus musculus
Method in brief: (§5)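 10^6 P388/S or P388/ADR cells in 1 mL of 20 mM Hepes-buffered medium, pH 7.4. They are incubated with 4.6 kBq [3H]vinblastine with or without 10 μM compound (DMSO final 1%) at 37 °C for 30 min. Cells are then chilled, pelleted at 2 °C and washed twice in cold PBS. They are solubilized in NaOH and counted. The value is uptake relative to untreated cells.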

P388/S [39] = experiment: In vitro relative vinblastin uptake into P388/s (murine leukemia) cells following 10 uM treatment.; assay type: functional, Mus musculus; method in brief: as §5

Molecule: COc1cccc2c1C(=O)c1c(O)c3c(c(O)c1C2=O)C[C@@](O)(C(=O)CO)C[C@@H]3OC1C[C@H](N)[C@H](O)[C@H](C)O1.CSC1=NC(=O)N(Cc2ccc(Cl)cc2)CCN1Cc1ccc(Cl)cc1 (some centres not stated)
- IC50 (P388/S [1]; Mus musculus, P388/S): 13 nM
- IC50 (P388/ADR [2]): 90 nM

Molecule: COC12[C@H](COC(N)=O)C3=C(C(=O)C(C)=C(N)C3=O)N1C[C@@H]1N[C@@H]12.CSC1=NC(=O)N(Cc2ccc(Cl)cc2)CCN1Cc1ccc(Cl)cc1
- IC50 (P388/S [1]; Mus musculus, P388/S): 44 nM
- IC50 (P388/ADR [2]): 264 nM

Molecule: CISPLATIN
- IC50 (P388/S [3]): 48 nM
- IC50 (P388/ADR [4]): 61 nM

Molecule: CC[C@]1(O)C[C@@H]2CN(CCc3c([nH]c4ccccc34)[C@@](C(=O)OC)(c3cc4c(cc3OC)N(C)[C@H]3[C@@](O)(C(=O)OC)[C@H](OC(C)=O)[C@]5(CC)C=CCN6CC[C@]43[C@@H]65)C2)C1 [VINBLASTINE]
- ILS at 0.2 mg/kg (Mus musculus [5]): 89%
- ILS at 0.2 mg/kg (Mus musculus [6]): 14.6%
- Survival days (Mus musculus [7]): 15.5
- Survival days (Mus musculus [8]): 15.5

Molecule: CC[C@]1(O)C[C@H]2CN(CCc3c([nH]c4ccccc34)[C@@](C(=O)OC)(c3cc4c(cc3OC)N(C)[C@H]3[C@@](O)(C(=O)OC)[C@H](OC(C)=O)[C@]5(CC)C=CCN6CC[C@]43[C@@H]65)C2)C1.CSC1=NC(=O)N(Cc2ccc(Cl)cc2)CCN1Cc1ccc(Cl)cc1
- ILS at 20 mg/kg (Mus musculus [9]): 37.5%
- ILS at 40 mg/kg (Mus musculus [10]): 45.8%
- ILS at 10 mg/kg (Mus musculus [11]): 20.8%
- Survival days (Mus musculus [12]): 14
- Survival days (Mus musculus [13]): 11.6
- Survival days (Mus musculus [14]): 13.2
- Relative activity (P388/ADR [15]): 3.2
- Relative activity (P388/ADR [16]): 11
- Relative activity (P388/ADR [17]): 23
- IC50 (P388/S [18]): 0.4 nM
- IC50 (P388/S [19]): 13 nM
- IC50 (P388/S [20]): 72 nM
- IC50 (P388/S [21]): 44 nM
- Relative activity (P388/S [22]): 1.9
- Relative activity (P388/S [23]): 2.4
- IC50 (P388/S [24]): 1.7 nM
- IC50 (P388/S [25]): 0.9 nM
- IC50 (P388/S [26]): 0.7 nM
- Relative activity (P388/S [27]): 4.3
- IC50 (P388/ADR [28]): 70 nM
- IC50 (P388/ADR [29]): 23 nM
- IC50 (P388/ADR [30]): 6.2 nM
- IC50 (P388/ADR [31]): 2.2 nM
- IC50 (P388/ADR [32]): 51 nM
- IC50 (P388/ADR [33]): 90 nM
- IC50 (P388/ADR [34]): 264 nM

Molecule: 1,5-Bis-(4-chloro-benzyl)-4-methylsulfanyl-1,5,6,7-tetrahydro-[1,3,5]triazepin-2-one; compound with cisplatin
- IC50 (P388/S [1]; p388/s): 72 nM
- IC50 (P388/ADR [35]): 51 nM

Molecule: CSC1=NC(=O)N(Cc2ccc(Cl)cc2)CCN1Cc1ccc(Cl)cc1
- ILS at 40 mg/kg (Mus musculus [36]): 4.2%
- Survival days (Mus musculus [37]): 10
- Relative uptake (P388/ADR [38]): 6.87
- Relative uptake (P388/S [39]): 1.28
